Data set [1] in a line: folding enthalpy; higher = less favourable; fluorescence melt of hairpins on a sequencing array, two-state fit. As to conditions: sodium 0.088 M. In outline:
(§1)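 Two-state fits, bootstrapped, provided melting temperature and folding enthalpy from Cy3 fluorescence normalised to pre-quench Cy3 and to control constructs. Library hairpins with annealed Cy3 and quencher oligos were imaged on a sequenced MiSeq flow cell in 50 mM Na-HEPES pH 8.0, 25 mM NaCl, at 2.5 °C intervals up to 60 °C. Four replicates were combined with inverse-variance weighting. A 9.35 °C upward shift was applied to fitted temperatures to match UV melts.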

Data set [2] can be described thus: melting temperature; fluorescence melt of hairpins on a sequencing array, two-state fit, raised by 9.35 °C to match UV melts. As to conditions: sodium 0.088 M. In outline: as §1

As for GCGGGCGGAAACACCCGC (((((.(....).))))), the folding enthalpy in data set [1] is -44.2 kcal/mol. For the same sequence, the Tm in data set [2] stood at 60.5 °C.
In the same order, the values of GATCGCTCTCGCGATC ((((((....)))))) are -34.2 kcal/mol and 67.6 °C.
In the case of GTAGCCGAAAGGCACTAC ((((((....)))..))), in data set [1], the folding enthalpy was -12.5 kcal/mol. For the same sequence, in data set [2], the Tm turned out to be 48.5 °C.
GCCTTCGAAAGAACCGGC ((((((....)))..))): the folding enthalpy in data set [1] is -19.4 kcal/mol. Moreover, the Tm in data set [2] worked out at 33.9 °C.
The matching figures for GTGTCCGAAAGGAAGCAC ((((((....)))..))): -19.2 kcal/mol and 38.6 °C.
As for GCAAACGGAAACATTTGC (((((.(....).))))), in data set [1], the folding enthalpy is -28.2 kcal/mol. Besides, the Tm in data set [2] was determined as 36.7 °C.
In the same order, the values of GCGAGAGTCGC ((((...)))) are -11.3 kcal/mol and 55.5 °C.
In the same order, the values of GGACGCCGAAAGGCTCC (((.(((....)))))) are -19.7 kcal/mol and 54.3 °C.
Take GAATTGGAAACAATTC ((((((....)))))): the folding enthalpy in data set [1] was -35.6 kcal/mol. Further, the Tm in data set [2] was 47.3 °C.
For GCTCGCGAAAGCGATAGC ((((((....)))..))), in data set [1], the folding enthalpy was -14.4 kcal/mol. Also, the Tm in data set [2] came to 50.3 °C.
The matching figures for GGGCGCGAAAGCGTACCC ((((((....)))..))): -13.1 kcal/mol and 56.3 °C.
In the case of GAAAAGGGAAACCCTTTC ((((.((....)).)))), the folding enthalpy in data set [1] was -17 kcal/mol. Also, in data set [2], the Tm came out at 32.6 °C.
GCAATACGAAAGTACTGC (((.(((....))).))): the folding enthalpy in data set [1] is -31.3 kcal/mol. Moreover, the Tm in data set [2] stood at 43.9 °C.
As to GATCTAGCCTAGATC ((((((...)))))), in data set [1], the folding enthalpy is -28.4 kcal/mol. Moreover, the Tm in data set [2] turned out to be 40.8 °C.
For GGTAGACGAAAGTCAACC (((.(((....))).))), in data set [1], the folding enthalpy is -26.3 kcal/mol. Besides, in data set [2], the Tm is 51.5 °C.
Regarding GCATCGCGAAAGCGCTGC (((.(((....))).))), the folding enthalpy in data set [1] was -42 kcal/mol. Further, the Tm in data set [2] was determined as 56 °C.
In the case of GATCGAAAGTTCGATC ((((((....)))))), the folding enthalpy in data set [1] is -36.2 kcal/mol. The Tm in data set [2] came to 50.4 °C.
For the sequence GATCGGCAGACCGATC ((((((....)))))), the folding enthalpy in data set [1] was -38 kcal/mol. Besides, in data set [2], the Tm came to 57.5 °C.
The matching figures for GCGCACGAAAGTGGACGC ((((((....)))..))): -32.7 kcal/mol and 55.4 °C.
Turning to GGGTGAGGAAACTCATCC ((.((((....)))).)), the folding enthalpy in data set [1] was -43.1 kcal/mol. Further, the Tm in data set [2] came to 49.2 °C.
In the case of GGTAAGAAATTACC (((((....))))), the folding enthalpy in data set [1] is -16 kcal/mol. The Tm in data set [2] came to 34.3 °C.
With GGGTCCGAAAGGATACCC ((((((....)))..))), the folding enthalpy in data set [1] is -20.1 kcal/mol. The Tm in data set [2] stood at 50 °C.
For the sequence GATCACCATGGTGATC ((((((....)))))), the folding enthalpy in data set [1] is -43.6 kcal/mol. In addition, in data set [2], the Tm came out at 63.8 °C.
In the case of GTGGAGGGAAACTTCCAC (((((.(....).))))), in data set [1], the folding enthalpy was -30.4 kcal/mol. Besides, in data set [2], the Tm worked out at 47.3 °C.
For CGGGCGGAAACGCGACCG ((((((....)))..))), the folding enthalpy in data set [1] is -30.5 kcal/mol. The Tm in data set [2] is 57.8 °C.
Consider GGTTACGAAAGTACACC ((((((....))).))), for which the folding enthalpy in data set [1] is -22.7 kcal/mol. In data set [2], the Tm was found to be 42.2 °C.
The matching figures for GGATACCGAAAGGTTTCC (((.(((....))).))): -37.6 kcal/mol and 50.2 °C.
In the case of GTTAACCGAAAGGTCAAC (((.(((....))).))), in data set [1], the folding enthalpy is -20.5 kcal/mol. Further, the Tm in data set [2] came out at 37.7 °C.
GATCAAGCCTTGATC ((((((...)))))): the folding enthalpy in data set [1] was -26.1 kcal/mol. For the same sequence, in data set [2], the Tm amounted to 44.1 °C.
Turning to GGGTTTGGAAACGAACTC (.(((.(....).))).), the folding enthalpy in data set [1] is -24 kcal/mol. Besides, the Tm in data set [2] was found to be 32.4 °C.
On to GCATTAGGAAACTGATGC ((((.((....)).)))), for which the folding enthalpy in data set [1] was -36.7 kcal/mol. In data set [2], the Tm turned out to be 45.4 °C.
Consider GCTGACGAAAGTCAAAGC ((((((....)))..))), for which the folding enthalpy in data set [1] was -17.9 kcal/mol. Moreover, the Tm in data set [2] was determined as 48.7 °C.
For GCATTGCGAAAGCCAGGC ((.(.((....)).).)), the folding enthalpy in data set [1] is -17.6 kcal/mol. Also, the Tm in data set [2] was found to be 38.5 °C.
Consider GCGGCCGAAAGGCAACGC ((((((....)))..))), for which the folding enthalpy in data set [1] is -19.1 kcal/mol. The Tm in data set [2] was 64.3 °C.
Regarding GTGTATGGAAACGTACAC (((((.(....).))))), the folding enthalpy in data set [1] was -33.9 kcal/mol. Also, the Tm in data set [2] came out at 47.2 °C.
Regarding GGAGTAGGAAACTACTTC (.(((((....))))).), the folding enthalpy in data set [1] is -29.2 kcal/mol. Besides, the Tm in data set [2] was determined as 44.4 °C.
In the same order, the values of GAGATGCGAAAGCAACTC (((.(((....))).))) are -23 kcal/mol and 53.9 °C.
As to GGACCTGAAAAGGTCC ((((((....)))))), the folding enthalpy in data set [1] was -34.4 kcal/mol. Also, the Tm in data set [2] turned out to be 68.2 °C.
The matching figures for GACAAACCGAAAGGTGTC (((..(((....)))))): -19.8 kcal/mol and 43.2 °C.
Regarding GGACGTGGAAACGTGTCC ((((..(....)..)))), the folding enthalpy in data set [1] was -19.9 kcal/mol. Further, in data set [2], the Tm amounted to 44.3 °C.
As for GATCCGTTCCGGATC ((((((...)))))), the folding enthalpy in data set [1] is -46 kcal/mol. The Tm in data set [2] is 59.2 °C.
On to GGGGTCGAAAGACTCCC ((((((....))).))), for which the folding enthalpy in data set [1] was -30.9 kcal/mol. The Tm in data set [2] worked out at 57 °C.
Consider GATGAAGGAAACCTCATC (((((.(....).))))), for which the folding enthalpy in data set [1] is -24.7 kcal/mol. For the same sequence, the Tm in data set [2] worked out at 36.1 °C.
The matching figures for GCTGGGCGAAAGCCTGGC ((..(((....)))..)): -24.5 kcal/mol and 60.9 °C.
GCCATGGGAAACTATGGC (((((.(....).))))): the folding enthalpy in data set [1] was -37.4 kcal/mol. The Tm in data set [2] was 52.5 °C.
GATCAACAGTTTGATC ((((((....)))))): the folding enthalpy in data set [1] was -31.2 kcal/mol. In addition, in data set [2], the Tm is 41.3 °C.
Turning to GGCGACTCGAAAGAGGCC (((..(((....)))))), in data set [1], the folding enthalpy is -16.9 kcal/mol. Moreover, the Tm in data set [2] stood at 49.7 °C.
Take GGTAGCGAAAGCTCGACC ((((((....)))..))): the folding enthalpy in data set [1] is -15.1 kcal/mol. For the same sequence, the Tm in data set [2] came to 34.6 °C.
The matching figures for GCCCCCGAAAGGGCAGGC ((((((....)))..))): -17.9 kcal/mol and 50.4 °C.
The matching figures for GGGTCGGGAAACTGGCCC (((.(.(....).).))): -35.8 kcal/mol and 50.6 °C.
For the sequence GAGCATCCGAAAGGACTC (((..(((....)))))), in data set [1], the folding enthalpy was -10.8 kcal/mol. The Tm in data set [2] was 27.5 °C.
GGTTTCGAAAGAATCACC ((((((....)))..))): in data set [1], the folding enthalpy is -13 kcal/mol. For the same sequence, in data set [2], the Tm was 26.7 °C.
The matching figures for GGGGATCGAAAGATACCC (((.(((....))).))): -43.2 kcal/mol and 62.3 °C.
Regarding GTACTTGGAAACAAGTAC (((((((....))))))), in data set [1], the folding enthalpy was -33.5 kcal/mol. Besides, the Tm in data set [2] came to 56 °C.
With GCGCGGCGAAAGCCCGGC ((..(((....)))..)), the folding enthalpy in data set [1] is -12.8 kcal/mol. The Tm in data set [2] amounted to 59.7 °C.
In the case of GTAAGCGAAAGCTTTTAC ((((((....)))..))), the folding enthalpy in data set [1] is -11.8 kcal/mol. For the same sequence, the Tm in data set [2] is 29.7 °C.
For GCACGGGGAAACTCGTGC (((((.(....).))))), the folding enthalpy in data set [1] was -45.9 kcal/mol. Moreover, in data set [2], the Tm came to 60.5 °C.
On to GATCTGCATTCAGATC ((((((....)))))), for which, in data set [1], the folding enthalpy was -39.6 kcal/mol. Further, in data set [2], the Tm was found to be 48.9 °C.
In the case of GGTCTTCGAAAGAATACC (((.(((....))).))), in data set [1], the folding enthalpy was -32.9 kcal/mol. Besides, the Tm in data set [2] was found to be 39.1 °C.
The matching figures for GTCGTCCGAAAGGATGAC (((.(((....))).))): -54.4 kcal/mol and 62.1 °C.
In the same order, the values of GATCAATGTATTGATC ((((((....)))))) are -41.1 kcal/mol and 51 °C.
As for GACCTGCGAAAGCAGTC (((.(((....)))))), in data set [1], the folding enthalpy was -12.2 kcal/mol. The Tm in data set [2] was determined as 48.5 °C.
As for GATCTTGCCCAAGATC ((((((....)))))), the folding enthalpy in data set [1] is -45.9 kcal/mol. Further, the Tm in data set [2] worked out at 48.9 °C.
In the same order, the values of GATCTCCGACGAGATC ((((((....)))))) are -38.1 kcal/mol and 50 °C.
In the case of GCTCAAGCGAAAGCTAGC (((..(((....)))))), the folding enthalpy in data set [1] was -14.1 kcal/mol. The Tm in data set [2] amounted to 40.6 °C.
In the same order, the values of GATTCCGAAAGGACAATC ((((((....)))..))) are -13.8 kcal/mol and 25.6 °C.
On to GTGTTAGGAAACTAACGC (.(((((....))))).), for which the folding enthalpy in data set [1] is -21.8 kcal/mol. Further, the Tm in data set [2] came out at 47.4 °C.
Turning to GATCTCACAGAGATC ((((((...)))))), the folding enthalpy in data set [1] is -39.3 kcal/mol. The Tm in data set [2] came to 56.1 °C.
Consider GATAGGAAACTATC (((((....))))), for which the folding enthalpy in data set [1] is -15.4 kcal/mol. For the same sequence, the Tm in data set [2] worked out at 40.2 °C.
GGATCAGGAAACTGACCC ((.((((....)))).)): in data set [1], the folding enthalpy was -27.7 kcal/mol. Further, in data set [2], the Tm was 41.4 °C.
Consider GCACCGCGAAAGCGCCGC ((..(((....)))..)), for which the folding enthalpy in data set [1] is -8.78 kcal/mol. In data set [2], the Tm was 36.1 °C.
On to GCCGTCCGAAAGGAGGC (((.(((....)))))), for which the folding enthalpy in data set [1] was -27.4 kcal/mol. In data set [2], the Tm stood at 58.4 °C.
In the case of GATCGTAGAAACGATC ((((((....)))))), the folding enthalpy in data set [1] was -35.2 kcal/mol. Besides, in data set [2], the Tm came to 51.1 °C.
In the case of GCGAGGGTTCGC ((((....)))), the folding enthalpy in data set [1] is -15.7 kcal/mol. Also, the Tm in data set [2] stood at 49.3 °C.

These data come from the array DNA melting data of Ke et al. (doi:10.1101/2024.01.08.574731).
